ChEMBL document CHEMBL1123977, “Synthesis, receptor binding, and tissue distribution of (17 alpha,20E)- and (17 alpha,20Z)-21-[125I]iodo-19-norpregna-1,3,5(10), 20-tetraene-3,17-diol ” (1988)
Several values for one entry are separate records, joined by “and”; a condition that tells them apart may be missing. Equal values may be shown once.

Assays:
Rattus norvegicus [1] = experiment: In vivo deiodination in 1 hour after administration of compound; assay type: functional
Method in brief: (§1)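 In immature female Fischer rats given 3 μCi (111 kBq) of 125I-steroid iv, deiodination was estimated from thyroid PDK at 1, 2 or 5 h, or at 2 h with 60 μg co-injected estradiol. Thyroid uptake after [125I]NaI injection at the same time interval was taken as 100%.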

Rattus norvegicus [2] = experiment: In vivo deiodination in 2 hour after administration of compound; assay type: functional; method in brief: as §1
Rattus norvegicus [3] = experiment: In vivo deiodination in 2 hour after administration of compound in presence of 60 microg of estradiol; assay type: functional; method in brief: as §1
Rattus norvegicus [4] = experiment: In vivo deiodination in 5 hr after administration of compound; assay type: functional; method in brief: as §1
Rattus norvegicus [5] = experiment: Mean uptake in adrenals 1 hr after intravenous injection of 3 microCi (111 kBq) of the compound; assay type: functional, Adrenal gland
Method in brief: (§2)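 Immature female Fischer rats (24 days old, 55-60 g) had free access to food and water. They were warmed under an infrared lamp, then given 200 μL HPLC-purified 125I-labeled steroid (3 μCi, 111 kBq) in saline with 9% ethanol and 1% Tween 80 via the lateral tail vein. Where stated, 60 μg unlabeled estradiol was co-injected. Rats were killed at 1, 2 or 5 h. Tissues were KCl-washed, blotted, weighed and gamma-counted against a reference of the injectate. Results are PDK (% dose × kg/g), mean and SD of three rats.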

Rattus norvegicus [6] = experiment: Mean uptake in adrenals 2 hr after intravenous injection of 3 microCi (111 kBq); assay type: functional, Adrenal gland; method in brief: as §2
Rattus norvegicus [7] = organism: Rattus norvegicus; experiment: Effect of Co-injection with estradiol on the uterus to blood ratio (Co-injected with 60 microg of estradiol (E2)); assay type: functional
Method in brief: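 Immature female Fischer rats (24 days, 55-60 g) received 3 μCi (111 kBq) 125I-labelled steroid iv via the lateral tail vein, in 200 μL 9% ethanol-saline with 1% Tween 80, co-injected with 60 μg unlabelled estradiol. Killed at 2 h. Uterus and blood were KCl-washed and gamma-counted as PDK. Ratio is the mean of three rats; % change is versus tracer-only animals.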

Rattus norvegicus [8] = experiment: Mean uptake in uterus 2 hr after intravenous injection of 3 microCi (111 kBq); assay type: functional
Method in brief: (§3)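 Immature female Fischer rats (24 days old, 55-60 g), food and water free. 3 μCi (111 kBq) HPLC-purified 125I-labeled steroid given iv via lateral tail vein in 200 μL saline containing 9% ethanol and 1% Tween 80; receptor-saturation group co-injected with 60 μg unlabeled estradiol. Sacrificed at set times; uterus washed with 0.154 M KCl, blotted, weighed, gamma counted against injected reference; expressed as PDK (% dose × kg/g), mean of three rats.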

Rattus norvegicus [9] = experiment: Mean uptake in uterus 2 hr after intravenous injection of 3 uM Ci (111 kBq) in presence of 60 ug coinjected estradiol; assay type: functional; method in brief: as §3
Rattus norvegicus [10] = experiment: Mean uptake in uterus 1 hr after intravenous injection of 3 microCi (111 kBq) of the compound; assay type: functional; method in brief: as §2
Rattus norvegicus [11] = experiment: Mean uptake in uterus 5 hr after intravenous injection of 3 microCi (111 kBq); assay type: functional; method in brief: as §3
Rattus norvegicus [12] = experiment: Mean uptake in blood 5 hr after intravenous injection of 3 microCi (111 kBq); assay type: functional; method in brief: as §2
Rattus norvegicus [13] = experiment: Mean uptake in adrenals 2 hr after intravenous injection of 3 uM Ci (111 kBq) in presence of 60 ug coinjected estradiol; assay type: functional, Adrenal gland; method in brief: as §2
Rattus norvegicus [14] = experiment: Mean uptake in adrenals 5 hr after intravenous injection of 3 microCi (111 kBq); assay type: functional, Adrenal gland; method in brief: as §2
Rattus norvegicus [15] = experiment: Mean uptake in blood 2 hr after intravenous injection of 3 microCi (111 kBq); assay type: functional; method in brief: as §2
Rattus norvegicus [16] = experiment: Mean uptake in blood 2 hr after intravenous injection of 3 microCi (111 kBq) in presence of 60 ug coinjected estradiol; assay type: functional; method in brief: as §2
Rattus norvegicus [17] = experiment: Mean uptake in blood after intravenous injection of 3 microCi (111 kBq) of the compound; assay type: functional; method in brief: as §2
Rattus norvegicus [18] = experiment: Mean uptake in brain 1 hr after intravenous injection of 3 microCi (111 kBq) of the compound; assay type: functional; method in brief: as §2
Rattus norvegicus [19] = experiment: Mean uptake in brain 2 hr after intravenous injection of 3 microCi (111 kBq); assay type: functional; method in brief: as §2
Rattus norvegicus [20] = experiment: Mean uptake in brain 2 hr after intravenous injection of 3 uM Ci (111 kBq) in presence of 60 ug coinjected estradiol; assay type: functional; method in brief: as §2
Rattus norvegicus [21] = experiment: Mean uptake in kidneys 1 hr after intravenous injection of 3 microCi (111 kBq) of the compound; assay type: functional; method in brief: as §2
Rattus norvegicus [22] = experiment: Mean uptake in kidneys 2 hr after intravenous injection of 3 microCi (111 kBq); assay type: functional; method in brief: as §2
Rattus norvegicus [23] = experiment: Mean uptake in kidneys 2 hr after intravenous injection of 3 microCi (111 kBq) in presence of 60 ug coinjected estradiol; assay type: functional, Kidney; method in brief: as §2
Rattus norvegicus [24] = experiment: Mean uptake in kidneys 5 hr after intravenous injection of 3 microCi (111 kBq); assay type: functional; method in brief: as §2
Rattus norvegicus [25] = experiment: Mean uptake in liver 2 hr after intravenous injection of 3 microCi (111 kBq); assay type: functional; method in brief: as §2
Rattus norvegicus [26] = experiment: Mean uptake in ovaries 5 hr after intravenous injection of 3 microCi (111 kBq); assay type: functional, Female gonad; method in brief: as §2
Rattus norvegicus [27] = experiment: Mean uptake in spleen 1 hr after intravenous injection of 3 microCi (111 kBq) of the compound; assay type: functional; method in brief: as §2
Rattus norvegicus [28] = experiment: Mean uptake in spleen 2 hr after intravenous injection of 3 microCi (111 kBq); assay type: functional; method in brief: as §2
Rattus norvegicus [29] = experiment: Mean uptake in spleen 2 hr after intravenous injection of 3 microCi (111 kBq) in presence of 60 ug coinjected estradiol; assay type: functional; method in brief: as §2
Rattus norvegicus [30] = experiment: Mean uptake in spleen 5 hr after intravenous injection of 3 microCi (111 kBq); assay type: functional; method in brief: as §2
Rattus norvegicus [31] = experiment: Mean uptake in thyroid 2 hr after intravenous injection of 3 microCi (111 kBq); assay type: functional, Thyroid gland; method in brief: as §2
Rattus norvegicus [32] = experiment: Mean uptake in thyroid 2 hr after intravenous injection of 3 microCi (111 kBq) in presence of 60 ug coinjected estradiol; assay type: functional, Thyroid gland; method in brief: as §2
Rattus norvegicus [33] = experiment: Mean uptake in thyroid 1 hr after intravenous injection of 3 microCi (111 kBq) of the compound; assay type: functional, Thyroid gland; method in brief: as §2
Rattus norvegicus [34] = experiment: Mean uptake in liver 2 hr after intravenous injection of 3 microCi (111 kBq) in presence of 60 ug coinjected estradiol; assay type: functional; method in brief: as §2
Rattus norvegicus [35] = experiment: Mean uptake in liver 5 hr after intravenous injection of 3 microCi (111 kBq); assay type: functional; method in brief: as §2
Rattus norvegicus [36] = experiment: Mean uptake in lungs 1 hr after intravenous injection of 3 microCi (111 kBq) of the compound; assay type: functional; method in brief: as §2
Rattus norvegicus [37] = experiment: Mean uptake in lungs 2 hr after intravenous injection of 3 microCi (111 kBq); assay type: functional; method in brief: as §2
Rattus norvegicus [38] = experiment: Mean uptake in lungs 2 hr after intravenous injection of 3 uM Ci (111 kBq) in presence of 60 ug coinjected estradiol; assay type: functional; method in brief: as §2
Rattus norvegicus [39] = experiment: Mean uptake in lungs 5 hr after intravenous injection of 3 microCi (111 kBq); assay type: functional; method in brief: as §2
Rattus norvegicus [40] = experiment: Mean uptake in muscle 1 hr after intravenous injection of 3 microCi (111 kBq) of the compound; assay type: functional, Muscle tissue; method in brief: as §2
Rattus norvegicus [41] = experiment: Mean uptake in muscle 2 hr after intravenous injection of 3 microCi (111 kBq); assay type: functional, Muscle tissue; method in brief: as §2
Rattus norvegicus [42] = experiment: Mean uptake in muscles 5 hr after intravenous injection of 3 microCi (111 kBq); assay type: functional, Muscle tissue; method in brief: as §2
Rattus norvegicus [43] = experiment: Mean uptake in ovaries 1 hr after intravenous injection of 3 microCi (111 kBq) of the compound; assay type: functional, Female gonad; method in brief: as §2
Rattus norvegicus [44] = experiment: Mean uptake in ovaries 2 hr after intravenous injection of 3 microCi (111 kBq); assay type: functional, Female gonad; method in brief: as §2
Rattus norvegicus [45] = experiment: Mean uptake in ovaries 2 hr after intravenous injection of 3 microCi (111 kBq) in presence of 60 ug coinjected estradiol; assay type: functional, Female gonad; method in brief: as §2
Rattus norvegicus [46] = experiment: Mean uptake in liver 1 hr after intravenous injection of 3 microCi (111 kBq) of the compound; assay type: functional; method in brief: as §2

C[C@]12CC[C@@H]3c4ccc(O)cc4CC[C@H]3[C@@H]1CC[C@@]2(O)/C=C/[125I]
Deiodination (Rattus norvegicus [1]): 2% | Deiodination (Rattus norvegicus [2]): 2.1% | Deiodination (Rattus norvegicus [3]): 1.7% | Deiodination (Rattus norvegicus [4]): 4.4% | PDK (Rattus norvegicus [5]): 175 | PDK (Rattus norvegicus [6]): 72 | Change (Rattus norvegicus [7]): -41% | Uterus to blood ratio (Rattus norvegicus [7]): 2.32 | PDK (Rattus norvegicus [8]): 35 | PDK (Rattus norvegicus [9]): 22 | PDK (Rattus norvegicus [10]): 92 | PDK (Rattus norvegicus [11]): 11 | PDK (Rattus norvegicus [12]): 9 | PDK (Rattus norvegicus [13]): 73 | PDK (Rattus norvegicus [14]): 21 | PDK (Rattus norvegicus [15]): 10 | PDK (Rattus norvegicus [16]): 10 | PDK (Rattus norvegicus [17]): 17 | PDK (Rattus norvegicus [18]): 38 | PDK (Rattus norvegicus [19]): 12 | PDK (Rattus norvegicus [20]): 14 | PDK (Rattus norvegicus [21]): 71 | PDK (Rattus norvegicus [22]): 27 | PDK (Rattus norvegicus [23]): 29 | PDK (Rattus norvegicus [24]): 10 | PDK (Rattus norvegicus [25]): 92 | PDK (Rattus norvegicus [26]): 16 | PDK (Rattus norvegicus [27]): 27 | PDK (Rattus norvegicus [28]): 10 | PDK (Rattus norvegicus [29]): 11 | PDK (Rattus norvegicus [30]): 4 | PDK (Rattus norvegicus [31]): 2870 | PDK (Rattus norvegicus [32]): 2300 | PDK (Rattus norvegicus [33]): 1331 | PDK (Rattus norvegicus [34]): 106 | PDK (Rattus norvegicus [35]): 55 | PDK (Rattus norvegicus [36]): 49 | PDK (Rattus norvegicus [37]): 25 | PDK (Rattus norvegicus [38]): 28 | PDK (Rattus norvegicus [39]): 8 | PDK (Rattus norvegicus [40]): 30 | PDK (Rattus norvegicus [41]): 11 and 13 | PDK (Rattus norvegicus [42]): 4 | PDK (Rattus norvegicus [43]): 108 | PDK (Rattus norvegicus [44]): 43 | PDK (Rattus norvegicus [45]): 39 | PDK (Rattus norvegicus [46]): 245
